Activity calls are given as the source filed them. The rule behind the calls is not given here.
Tests used:
[1] = Antiangiogenic activity in CD34-positive human EPC assessed as inhibition of tube formation on matrigel after 24 hrs by inverted phase-contrast microscopy; format: functional, cell-based
In short: (§1)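 Human CD34+ EPCs (from PBMCs, MACS bead separation) maintained on 1% gelatin in MV2 medium with 20% FBS. Matrigel polymerized 30 min at 37 °C; 6 × 10^4 cells/well seeded in MV2 with 2% FBS plus compound, 24 h at 37 °C. Tube length measured in three random fields per well, expressed against DMSO control; IC50 derived from this.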

[2] = Cytotoxicity against mouse RAW264.7 cells assessed as cell viability by AlamarBlue assay; format: cell-based; parameters: concentration or dose not given beside the values; details: read-out: Activity
In short: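 RAW264.7 macrophages exposed to compounds at up to 100 μM under the NO-assay conditions; viability read by AlamarBlue.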

RAW264.7 [3] = test: Antiinflammatory activity in mouse RAW264.7 cells assessed as inhibition of LPS-stimulated nitric oxide production at 100 uM compound treated prior to LPS challenge by Griess assay; format: functional
In short: (§2)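 RAW264.7 grown to confluence (24 h, DMEM 10% FBS), then serum-free DMEM 4 h for quiescence. Compounds added before LPS (200 ng/mL). Nitrite in medium read spectrophotometrically by Griess reaction. Percent inhibition calculated versus vehicle plus LPS; Emax is inhibition at 100 μM, IC50 the concentration giving 50% of Emax; n = 4−6.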

RAW264.7 [4] = test: Antiinflammatory activity in mouse RAW264.7 cells assessed as inhibition of LPS-stimulated nitric oxide production compound treated prior to LPS challenge by Griess assay; format: functional, cell-based; in short: as §2
[5] = Cytotoxicity against CD34-positive human EPC at 20 uM after 24 hrs by LDH release assay; format: cell-based
In short: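 EPCs seeded at 5 × 10^3 cells/well, treated 24 h in MV2 medium with 2% FBS containing compound at 20 μM. LDH release taken as medium LDH activity relative to cell-lysate LDH activity. Mean ± SEM of three independent experiments.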

EPC = test: Antiangiogenic activity in CD34-positive human EPC assessed as inhibition of tube formation on matrigel at 10 uM after 24 hrs by inverted phase-contrast microscopy; format: functional, cell-based; in short: as §1

SMILES	IC50 [1] [µM]	viability [2] [%]	Emax at 100 µM (RAW264.7 [3]) [%]	IC50 (RAW264.7 [4]) [µM]	Activity [5]	inhibition (EPC)
CC/C=C\[C@H](O)[C@H](O)C1=C(C)C(=O)[C@]2(O1)C(=O)N[C@@](OC)(C(=O)c1ccccc1)[C@@H]2O [PSEUROTIN A]	> 20	103	38.8	> 100		
CO[C@H]1[C@@H](OC(=O)/C=C/[C@@H](O)[C@H](C)O)CC[C@@]2(CO2)[C@@H]1[C@@]1(C)O[C@H]1CC=C(C)C	18.4	97.6	100	20.6		
CC/C=C\[C@H](O)[C@H](O)C1=C(C)C(=O)[C@]2(O1)C(=O)N[C@](OC)(C(=O)c1ccccc1)[C@H]2O	> 20	100	78.2	40.6		
N=C(N)NN [PIMAGEDINE]		99.2	83.7	24.7		
C=C1CC[C@H](OC(=O)/C=C/[C@@H](O)[C@H](C)O)[C@H](OC)[C@H]1[C@@]1(C)O[C@H]1CC=C(C)C	19.2	93	80.8	35.4	Non-Toxic	Active
N=C(NCCC[C@H](N)C(=O)O)N[N+](=O)[O-] [NITROARGININE]		102	42.1	144		
CO[C@H]1[C@@H](OC(=O)/C=C/[C@H]2O[C@@H]2C)CC[C@@]2(O)CO[C@@](C)(C(O)CC=C(C)C)[C@H]12 (stereo partly drawn)	16.2	92.2	93.4	22.8	Non-Toxic	Active
CNC(=O)c1cc(Oc2ccc(NC(=O)Nc3ccc(Cl)c(C(F)(F)F)c3)cc2)ccn1 [SORAFENIB]	3.6					
CC/C=C\[C@H](O)[C@H](O)C1=C(C)C(=O)[C@]2(O1)C(=O)N[C@@](OC)(C(=O)c1ccccc1)[C@H]2O	> 20	99.3	67.2	62.5		
CO[C@H]1[C@@H](OC(=O)/C=C/[C@H]2O[C@H]2C)CC[C@@]2(CO2)[C@@H]1[C@]1(C)O[C@H]1CC=C(C)C	17.8	98.7	100	8.8	Non-Toxic	Active
CO[C@H]1[C@@H](OC(=O)/C=C/[C@@H](O)[C@H](C)O)CC[C@@](O)(CCl)[C@@H]1[C@]1(C)O[C@H]1CC=C(C)C	8.1	99.2	87.9	19.3	Non-Toxic	Active
CC/C(O)=C/C=C(\O)C1=C(C)C(=O)[C@@]2(O1)C(=O)N[C@](OC)(C(=O)c1ccccc1)[C@H]2O	16.7	97.6	63.1	57	Non-Toxic	Active
CO[C@H]1[C@@H](OC(=O)/C=C/[C@H]2O[C@H]2C)CC[C@@](O)(CCl)[C@@H]1[C@]1(C)O[C@H]1CC=C(C)C	> 20	101	100	13.5	Non-Toxic	
